Like-named read-outs stand apart in the source and are kept apart here. Marks after values point to notes of the source that are not given here.
What was measured:
[1] = assay type: in vivo, rat; settings: for Bile/Urine (%): bile share of U excretion / Bile/Urine (%): urine share of U excretion / % Administered Dose Excreted: 24 h; for Reduction (%) of renal uranium vs control / reduction of bone actinide content vs control: 24 h post-metal; for % Administered Dose Excreted: bile + urine; for Renal Conc.: kidneys removed 24 h post-metal; for Kidney U Conc. / Liver U Conc. / Lung U Conc. / Spleen U Conc. / Bone (femur) U Conc.: tissue 24 h post-metal; for Bone (femur) U Conc.: bone + bone marrow; for reduction of bone actinide content vs control: femur
[2] = Multiple dose chelator administration in non-bile duct-cannulated; assay type: in vivo, rat; settings: for % Administered Dose Excreted / Total U Excretion: urine + feces
Procedure, shortened: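 Intact rats got uranyl acetate 1 mg U kg−1 s.c. (left flank), then test compound or DTPA 300 µmol kg−1 s.c. (right flank) immediately and at 24-h intervals (4 doses). Rats were caged singly with chow and water ad libitum. Urine and feces were collected every 24 h. Kidneys and other tissues were taken 24 h after the last dose. Uranium was measured by ICP-MS in triplicate; data are mean ± SEM.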

[3] = primates, dose 63.3 µmol kg^−1 day^−1; ref Bergeron et al., 2006b; cited from earlier work
rats = settings: rodent model; ref Bergeron et al., 2006b; cited from earlier work
[4] = assay type: in vivo, rat; settings: for administered uranium excreted (bile + urine): 24 h collection
Procedure, shortened: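 Bile duct-cannulated rats got uranium 1 mg U kg−1 s.c., then were housed singly in metabolic cages. A single s.c. 300 µmol kg−1 dose of test compound followed at 1, 2 or 4 h post-uranium. Bile and urine were collected for 24 h. Uranium was measured by ICP-MS, triplicate runs averaged. Data are mean ± SEM; one-tailed t-test assuming unequal variances, p<0.05.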

[5] = 24 h after last of 4 daily s.c. doses of 300 µmol kg^−1
[6] = Day 1, 300 µmol kg^−1 s.c. daily x 4
[7] = Day 2, 300 µmol kg^−1 s.c. daily x 4
[8] = Day 3, 300 µmol kg^−1 s.c. daily x 4
[9] = Day 4, 300 µmol kg^−1 s.c. daily x 4
[10] = single 300 µmol kg^−1 s.c. dose given 1 h post-uranium
[11] = single 300 µmol kg^−1 s.c. dose given 2 h post-uranium
[12] = single 300 µmol kg^−1 s.c. dose given 4 h post-uranium

COCCOCCOCCOc1ccc(C2=N[C@@](C)(C(=O)O)CS2)c(O)c1 [compound 9, (S)-4,5-dihydro-2-[2-hydroxy-4-(3,6,9-trioxadecyloxy)phenyl]-4-methyl-4-thiazolecarboxylic acid]
Bile/Urine (%): bile share of U excretion ([1]; single dose 150 µmol kg^−1 SC): 69%
Bile/Urine (%): urine share of U excretion ([1]; single dose 150 µmol kg^−1 SC): 31%
Reduction (%) of renal uranium vs control ([1]; single dose 150 µmol kg^−1 SC): 55%
% Administered Dose Excreted ([1]; single dose 150 µmol kg^−1 SC): 48.2%
Renal Conc. ([1]; single dose 150 µmol kg^−1 SC): 37 ± 16 ^b µg g^−1
Kidney U Conc. ([1]; single dose 150 µmol kg^−1 SC): 37 ± 16 ^b µg g^−1
Liver U Conc. ([1]; single dose 150 µmol kg^−1 SC): 1.6 ± 0.9 ^c µg g^−1
Lung U Conc. ([1]; single dose 150 µmol kg^−1 SC): 0.16 ± 0.13 µg/g
Spleen U Conc. ([1]; single dose 150 µmol kg^−1 SC): 0.20 ± 0.05 µg/g
Bone (femur) U Conc. ([1]; single dose 150 µmol kg^−1 SC): 2.1 ± 0.5 ^b µg g^−1
reduction of bone actinide content vs control ([1]; single dose 150 µmol kg^−1 s.c.): 42%
Bile/Urine (%): urine share of U excretion ([1]; single dose 300 µmol kg^−1 PO): 29%
Bile/Urine (%): bile share of U excretion ([1]; single dose 300 µmol kg^−1 PO, listed as C00009): 71%
Reduction (%) of renal uranium vs control ([1]; single dose 300 µmol kg^−1 PO): 57%
% Administered Dose Excreted ([1]; single dose 300 µmol kg^−1 PO): 43.5%
Renal Conc. ([1]; single dose 300 µmol kg^−1 PO): 36 ± 8 ^b µg g^−1
Kidney U Conc. ([1]; single dose 300 µmol kg^−1 PO): 36 ± 8 ^b µg g^−1
Liver U Conc. ([1]; single dose 300 µmol kg^−1 PO): 0.6 ± 0.2 ^c µg g^−1
Lung U Conc. ([1]; single dose 300 µmol kg^−1 PO): 0.10 ± 0.02 ^b µg g^−1
Spleen U Conc. ([1]; single dose 300 µmol kg^−1 PO): 0.13 ± 0.02 ^b µg g^−1
Bone (femur) U Conc. ([1]; single dose 300 µmol kg^−1 PO): 2.7 ± 1.2 µg/g
Bile/Urine (%): bile share of U excretion ([1]; single dose 300 µmol kg^−1 SC): 84%
Bile/Urine (%): urine share of U excretion ([1]; single dose 300 µmol kg^−1 SC): 16%
Reduction (%) of renal uranium vs control ([1]; single dose 300 µmol kg^−1 SC): 66%
% Administered Dose Excreted ([1]; single dose 300 µmol kg^−1 SC): ~52%
% Administered Dose Excreted ([1]; single dose 300 µmol kg^−1 SC, listed as C00009): 51.5%
Renal Conc. ([1]; single dose 300 µmol kg^−1 SC): 29 ± 6 ^b µg g^−1
Kidney U Conc. ([1]; single dose 300 µmol kg^−1 SC): 29 ± 6 ^b µg g^−1
Liver U Conc. ([1]; single dose 300 µmol kg^−1 SC): 0.9 ± 0.2 ^c µg g^−1
Lung U Conc. ([1]; single dose 300 µmol kg^−1 SC): 0.13 ± 0.02 µg/g
Spleen U Conc. ([1]; single dose 300 µmol kg^−1 SC): 0.18 ± 0.04 µg/g
Bone (femur) U Conc. ([1]; single dose 300 µmol kg^−1 SC): 1.9 ± 0.5 ^b µg g^−1
reduction of bone actinide content vs control ([1]; single dose 300 µmol kg^−1 s.c.): 48%
Reduction (%) of renal uranium vs control [2, 5]: 62%
Renal Conc. [2, 5]: 12 ± 2 ^c µg g^−1
Fecal U Excretion [2, 6]: 478 ± 181 µg/kg
Urine U Excretion ([2]; Day 1, 300 µmol kg^−1 s.c. daily x 4, first dose immediately post-U): 205 ± 27 µg/kg
% Administered Dose Excreted [2, 6]: 68.3%
Total U Excretion [2, 6]: 683 ± 161 ^d µg kg^−1
Fecal U Excretion [2, 7]: 116 ± 46 µg/kg
Urine U Excretion [2, 7]: 39 ± 5 µg/kg
% Administered Dose Excreted [2, 7]: 15.5%
Total U Excretion [2, 7]: 155 ± 48 ^d µg kg^−1
Fecal U Excretion [2, 8]: 33 ± 4 µg/kg
Urine U Excretion [2, 8]: 23 ± 4 µg/kg
% Administered Dose Excreted [2, 8]: 5.6%
Total U Excretion [2, 8]: 56 ± 7 µg/kg
Fecal U Excretion [2, 9]: 25 ± 2 µg/kg
Urine U Excretion [2, 9]: 11 ± 1 µg/kg
% Administered Dose Excreted [2, 9]: 3.6%
Total U Excretion [2, 9]: 36 ± 1 µg/kg
administered dose of uranium excreted at the end of four days (urine + feces) ([2]; cumulative over 4 days, 300 µmol kg^−1 s.c. daily x 4): 93%
iron excretion [3]: 450 µg Fe kg^−1
nephrotoxicity (rats): virtually eliminated nephrotoxicity
reduction in renal uranium content vs control [4, 10]: 74%
administered uranium excreted (bile + urine) [4, 10]: 34.6%
reduction in renal uranium content vs control [4, 11]: 68%
administered uranium excreted (bile + urine) [4, 11]: 28.5%
reduction in renal uranium content vs control [4, 12]: 35%
administered uranium excreted (bile + urine) [4, 12]: 28.6%

From article PMC2861555 (International journal of radiation biology, 2009)
